Source: ChEMBL document CHEMBL3046092, “Synthesis and fungicidal activity of 1-(alpha-tert-butylcinnamoyl)imidazoles” (2002)

Experiments:
Botrytis cinerea = assay: Antifungal activity against Botryotinia fuckeliana in cucumber seedlings assessed as reduction in gray mold measured after 4 days by pot test; assay type: functional
Procedure, shortened: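 Emulsifiable-concentrate formulations were diluted in water and foliar-sprayed to run-off onto cotyledon-stage seedlings. Plants were held 1 day in the greenhouse, then inoculated with agar gel carrying B. cinerea and kept 4 more days at 20°C, humid and dark. Infection degree was scored against untreated controls. pED50 is the negative log of the molar concentration giving 50% control.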

Blumeria graminis = assay: Antifungal activity against Blumeria graminis in wheat seedlings assessed as reduction in powdery mildew at 20 degC measured after 10 days by pot test; assay type: functional

Row | Compound | pED50 (Botrytis cinerea) | pED50 (Blumeria graminis)
1 | CC(C)(C)/C(=C/c1ccc(Cl)cc1)C(=O)n1ccnc1 | 4.82 | 5.92
2 | CC(C)(C)/C(=C\c1ccc(Cl)cc1)C(=O)n1ccnc1 | 2.92 | 3.52
3 | CC(C)(C)/C(=C/c1ccccc1)C(=O)n1ccnc1 | 3.4 | 4.17
4 | CC(C)(C)/C(=C/c1ccc(Br)cc1)C(=O)n1ccnc1 | 4.63 | 5.96
5 | CC(C)(C)/C(=C/c1ccc(C(F)(F)F)cc1)C(=O)n1ccnc1 | 3.04 | 4.19
6 | CC(C)(C)/C(=C/c1ccc(C#N)cc1)C(=O)n1ccnc1 | 4.4 | 5.89
7 | Cc1ccc(/C=C(\C(=O)n2ccnc2)C(C)(C)C)cc1 | 3.43 | 3.92
